Values belong to the compound of their own block, whether it stands above or below them.
Legend:
BCRP [1] = target: T1, BCRP (Homo sapiens, UniProt Q9UNQ0); experiment: BCRP inhibition, prazosin accumulation assay in MDCKII-BCRP cells; conditions: for IC50: IC50 on BCRP activity, prazosin 5 µM, 20 min, MDCKII-BCRP; for inhibition at 20 min, 2 µM: human, pH 7.4
T1 sequence (Q9UNQ0 1-655): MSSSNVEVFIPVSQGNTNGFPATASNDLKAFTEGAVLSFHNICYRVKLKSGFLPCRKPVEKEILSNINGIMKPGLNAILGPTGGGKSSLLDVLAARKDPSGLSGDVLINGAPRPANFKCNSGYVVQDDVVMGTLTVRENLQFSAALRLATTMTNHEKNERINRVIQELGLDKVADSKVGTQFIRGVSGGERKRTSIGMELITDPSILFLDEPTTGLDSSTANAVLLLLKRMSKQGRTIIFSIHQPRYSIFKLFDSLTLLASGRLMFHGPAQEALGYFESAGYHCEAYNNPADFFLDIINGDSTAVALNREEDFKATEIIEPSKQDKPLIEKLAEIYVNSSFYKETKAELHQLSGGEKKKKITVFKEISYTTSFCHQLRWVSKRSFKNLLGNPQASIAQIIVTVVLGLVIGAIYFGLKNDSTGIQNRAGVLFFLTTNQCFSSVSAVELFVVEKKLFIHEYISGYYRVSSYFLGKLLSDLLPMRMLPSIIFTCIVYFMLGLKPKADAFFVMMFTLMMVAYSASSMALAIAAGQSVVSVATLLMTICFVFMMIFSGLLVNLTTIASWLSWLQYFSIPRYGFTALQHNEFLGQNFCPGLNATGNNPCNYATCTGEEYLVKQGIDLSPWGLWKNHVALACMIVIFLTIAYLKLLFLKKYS

MDCKII-BCRP cells = experiment: Reversal of BCRP-mediated resistance to SN-38; format: cell-based, canine; conditions: flavonol 5 µM; CC50 in MDCKII-BCRP comparable to mock cells
BCRP [2] = target: T2, BCRP (Rattus norvegicus, UniProt Q80W57); experiment: In vivo pharmacokinetic interaction with the BCRP substrate sulfasalazine; design: species or system Sprague-Dawley (SD) rats; conditions: rats; for increase of sulfasalazine AUClast versus sulfasalazine alone / increase of sulfasalazine Cmax versus sulfasalazine alone: flavonol 5 mg/kg co-administered with sulfasalazine 2 mg/kg oral; for half-life: male, Sprague-Dawley, rat, plasma, po, 2 mg/kg, t1/2 of sulfasalazine
T2 sequence (Q80W57 1-657): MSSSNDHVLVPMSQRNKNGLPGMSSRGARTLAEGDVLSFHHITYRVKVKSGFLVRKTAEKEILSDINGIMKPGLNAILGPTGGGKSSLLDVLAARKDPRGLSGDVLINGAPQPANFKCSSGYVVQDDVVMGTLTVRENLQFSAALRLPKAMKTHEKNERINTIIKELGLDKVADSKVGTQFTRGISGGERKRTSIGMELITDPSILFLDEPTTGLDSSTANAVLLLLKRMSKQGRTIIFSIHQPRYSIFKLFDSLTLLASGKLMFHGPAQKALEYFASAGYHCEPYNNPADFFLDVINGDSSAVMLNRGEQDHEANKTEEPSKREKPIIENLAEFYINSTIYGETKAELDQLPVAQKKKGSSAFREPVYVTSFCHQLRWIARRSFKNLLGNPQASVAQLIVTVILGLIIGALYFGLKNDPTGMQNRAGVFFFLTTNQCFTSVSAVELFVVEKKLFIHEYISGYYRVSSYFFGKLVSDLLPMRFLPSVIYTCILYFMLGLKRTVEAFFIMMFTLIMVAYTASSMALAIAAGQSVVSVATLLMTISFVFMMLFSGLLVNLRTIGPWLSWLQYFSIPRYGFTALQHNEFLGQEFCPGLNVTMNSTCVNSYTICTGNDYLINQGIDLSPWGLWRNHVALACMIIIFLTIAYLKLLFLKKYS
In short: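 Male SD rats (8 weeks, 250–270 g), acclimatized 1 week and fasted overnight with water, n = 5/group. Oral sulfasalazine 2 mg/kg alone or co-administered with test flavonol 5 mg/kg. Plasma was separated at 4 °C and sulfasalazine measured by LC-MS/MS after methanol precipitation with IS. Noncompartmental analysis: AUClast by trapezoidal rule, Cmax observed. Groups were compared with Student's t-test; mean ± SD.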

[3] = Plasma pharmacokinetics of the flavonols after oral co-administration; format: in vivo, Sprague-Dawley (SD) rats; conditions: male, Sprague-Dawley, rat, 5 mg/kg
In short: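 Fasted male SD rats (8 weeks, 250–270 g; n = 5) were dosed orally with test flavonol 5 mg/kg together with sulfasalazine 2 mg/kg. Flavonol in plasma was quantified by LC-MS/MS: methanol/IS protein precipitation, C18 gradient of ammonium formate and formic acid–acetonitrile. Noncompartmental parameters: AUClast by trapezoidal rule, AUCinf by extrapolation, Cmax/Tmax observed, t1/2 from terminal slope; mean ± SD.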

BCRP [4] = conditions: read-out: IC50 for BCRP inhibition; cited from earlier work
BCRP [5] = conditions: amentoflavone 30 mg/kg co-administered with mitoxantrone, rats; cited from earlier work
BCRP [6] = conditions: cited from earlier work
BCRP [7] = conditions: cited from earlier work; remark: listed apart in the source

- IC50 (BCRP [1]): < 5 µM
- inhibition at 20 min, 2 µM (BCRP [1]): 45.9%
Structure (SMILES): O=c1c(O)c(-c2ccc(O)c(O)c2)oc2cc(O)cc(O)c12 [compound no. 27, 3,5,7,3’,4’-Pentahydroxyflavone]

- inhibition at 20 min, 2 µM (BCRP [1]): 45.5%
Structure (SMILES): COc1cc(-c2oc3cc(O)cc(O)c3c(=O)c2O)ccc1O [compound no. 29, 3,5,7,4’-Tetrahydroxy-3’-methoxyflavone]

- IC50 (BCRP [1]): < 5 µM
Structure (SMILES): O=c1c(O)c(-c2cccc(O)c2)oc2cc(O)ccc12 [compound 8, 3,7,3’-Trihydroxyflavone]
- reversal of BCRP-mediated resistance to SN-38 (MDCKII-BCRP cells): almost completely reversed BCRP-mediated resistance to SN-38

- IC50 (BCRP [1]): < 5 µM
Structure (SMILES): O=c1c(O)c(-c2ccccc2)oc2cc(O)ccc12 [compound no. 7, 3,7-Dihydroxyflavone]

- IC50 (BCRP [1]): < 5 µM
Structure (SMILES): Cc1c(O)cc(O)c2c(=O)c(O)c(-c3ccc(O)c(O)c3)oc12 [compound 32, 3,5,7,3’,4’-Pentahydroxy-8-methylflavone]

- IC50 (BCRP [1]): > 10 µM
Structure (SMILES): O=c1c(O)c(-c2ccc(O)cc2O)oc2cc(O)cc(O)c12 [compound 31, 3,5,7,2’,4’-Pentahydroxyflavone]

- IC50 (BCRP [1]): < 5 µM
Structure (SMILES): COc1ccc(-c2oc3cc(O)cc(O)c3c(=O)c2OC)cc1O [compound 48, 5,7,3’-Trihydroxy-3,4’-dimethoxyflavone]

Second part, the compound before the results:

Structure (SMILES): COc1ccc(-c2oc3cc(OC)c(OC)c(OC)c3c(=O)c2OC)cc1 [compound 53, 3,5,6,7,4’-Pentamethoxyflavone]
- IC50 (BCRP [1]): < 5 µM

Structure (SMILES): COc1ccc(-c2oc3cc(OC)c(OC)c(OC)c3c(=O)c2OC)cc1OC [compound no. 54, 3,5,6,7,3’,4’-Hexamethoxyflavone]
- IC50 (BCRP [1]): < 5 µM
- inhibition at 20 min, 2 µM (BCRP [1]): 52%

Structure (SMILES): COc1ccc2c(=O)c(OC)c(-c3ccc(O)c(OC)c3)oc2c1 [compound no. 43, 4’-Hydroxy-3,7,3’-trimethoxyflavone]
- reversal of BCRP-mediated resistance to SN-38 (MDCKII-BCRP cells): almost completely reversed BCRP-mediated resistance to SN-38
- IC50 (BCRP [1]): < 5 µM
- inhibition at 20 min, 2 µM (BCRP [1]): 45.2%

Structure (SMILES): COc1ccc(-c2oc3ccccc3c(=O)c2OC)cc1 [compound no. 37, 3,4’-Dimethoxyflavone]
- increase of sulfasalazine AUClast versus sulfasalazine alone (BCRP [2]): 1.79 fold
- increase of sulfasalazine Cmax versus sulfasalazine alone (BCRP [2]): approximately 1.83 fold
- AUC(0-t) [3]: 12.4 ± 5 ng·h/mL
- Cmax [3]: 13.5 ± 8.8 ng/mL
- half-life [3]: 0.54 ± 0.15 h

Structure (SMILES): O=c1cc(-c2ccc(O)c(-c3c(O)cc(O)c4c(=O)cc(-c5ccc(O)cc5)oc34)c2)oc2cc(O)cc(O)c12 [amentoflavone]
- IC50 (BCRP [4]): ~4 µM
- increase of the AUC of mitoxantrone (BCRP [5]): 1.23 fold

Structure (SMILES): O=C(O)c1cc(/N=N/c2ccc(S(=O)(=O)Nc3ccccn3)cc2)ccc1O [Sulfasalazine, sulfasalazine, reference compound]
- half-life (BCRP [2]; sulfasalazine 2 mg/kg oral + 3,4’-dimethoxyflavone 5 mg/kg): 1.76 ± 0.29 h
- half-life (BCRP [2]; sulfasalazine 2 mg/kg oral + 3,6,3’,4’-tetramethoxyflavone 5 mg/kg): 2.34 ± 1.23 h

Structure (SMILES): O=c1[nH]c(=O)c2c[nH]nc2[nH]1 [oxypurinol]
- prolongation of half-life (BCRP [6]; individuals homozygous for the p.Q141K variant): 1.8 fold

Structure (SMILES): COc1cc(Nc2ncc(F)c(Nc3ccc4c(n3)N(COP(=O)(O)O)C(=O)C(C)(C)O4)n2)cc(OC)c1OC [Fostamatinib]
- increase of the plasma concentration of rosuvastatin (BCRP [7]): approximately two-fold

Structure (SMILES): COc1cc(O)c2c(=O)c(OC)c(-c3ccc(OC)c(OC)c3)oc2c1 [compound 50, 5-Hydroxy-3,7,3’,4’-tetramethoxyflavone]
- reversal of BCRP-mediated resistance to SN-38 (MDCKII-BCRP cells): almost completely reversed BCRP-mediated resistance to SN-38
- IC50 (BCRP [1]): < 5 µM

Structure (SMILES): COc1ccc2oc(-c3ccc(OC)c(OC)c3)c(OC)c(=O)c2c1 [compound no. 46, 3,6,3’,4’-Tetramethoxyflavone]
- reversal of BCRP-mediated resistance to SN-38 (MDCKII-BCRP cells): almost completely reversed BCRP-mediated resistance to SN-38
- increase of sulfasalazine AUClast versus sulfasalazine alone (BCRP [2]): 1.74 fold
- increase of sulfasalazine Cmax versus sulfasalazine alone (BCRP [2]): 2.02 fold
- AUC(0-t) [3]: 22.3 ± 1.6 ng·h/mL
- Cmax [3]: 13.3 ± 0.6 ng/mL
- half-life [3]: 2.24 ± 0.17 h
- IC50 (BCRP [1]): < 5 µM
- inhibition at 20 min, 2 µM (BCRP [1]): 49.9%

Structure (SMILES): CC(C)c1nc(N(C)S(C)(=O)=O)nc(-c2ccc(F)cc2)c1/C=C/[C@@H](O)C[C@@H](O)CC(=O)O [rosuvastatin, reference compound]
- increase in maximum plasma concentration (BCRP [6]; 421CA or 421AA genotypes versus 421CC wild-type homozygous genotype): 1.9 fold

Structure (SMILES): COc1ccc2oc(-c3cccc(OC)c3OC)c(OC)c(=O)c2c1 [compound 47, 3,6,2’,3’-Tetramethoxyflavone]
- IC50 (BCRP [1]): > 10 µM

Structure (SMILES): COc1ccc(-c2oc3cc(OC)c(O)c(OC)c3c(=O)c2OC)cc1O [compound 52, 6,3’-Dihydroxy-3,5,7,4’-tetramethoxyflavone]
- IC50 (BCRP [1]): < 5 µM

From PMC12325899 (Scientific Reports, 2025)
